Measured values taken from ChEMBL document CHEMBL1123812, “Pyrroloisoquinoline antidepressants. 2. In-depth exploration of structure-activity relationships” (J Med Chem, 1987).
Calls of active or inactive are those of the source.

How the values were obtained:
[1] = target: Serotonin 2 (5-HT2) receptor (Rattus norvegicus) (UniProt P30994+P08909+P14842); test: Binding affinity towards 5-hydroxytryptamine 2 receptor at 1.0 uM concentration; assay type: protein assay
In short: (§1)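 Rat brain crude synaptic membranes in 20 mM NaHEPES pH 7.5. Ligands: α1 cortex […] 0.4 nM, nonspecific with (-)-NE 100 μM, 30 min at 25 °C. […] D2 striatum [3H]spiperone 0.05 nM with (+)-butaclamol 1 μM, 45 min at 37 °C. S1 cortex [3H]5-HT 1 nM plus glutathione and MgCl2, with 5-HT 10 μM, 20 min at 37 °C. […] Samples filtered on GF/B and counted.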

[2] = target: D(2) dopamine receptor (Rattus norvegicus) (UniProt P61169); test: Binding affinity towards dopamine receptor D2 at 1.0 uM concentration; in short: as §1
Sequence of D(2) dopamine receptor (Rattus norvegicus) (P61169 whole entry): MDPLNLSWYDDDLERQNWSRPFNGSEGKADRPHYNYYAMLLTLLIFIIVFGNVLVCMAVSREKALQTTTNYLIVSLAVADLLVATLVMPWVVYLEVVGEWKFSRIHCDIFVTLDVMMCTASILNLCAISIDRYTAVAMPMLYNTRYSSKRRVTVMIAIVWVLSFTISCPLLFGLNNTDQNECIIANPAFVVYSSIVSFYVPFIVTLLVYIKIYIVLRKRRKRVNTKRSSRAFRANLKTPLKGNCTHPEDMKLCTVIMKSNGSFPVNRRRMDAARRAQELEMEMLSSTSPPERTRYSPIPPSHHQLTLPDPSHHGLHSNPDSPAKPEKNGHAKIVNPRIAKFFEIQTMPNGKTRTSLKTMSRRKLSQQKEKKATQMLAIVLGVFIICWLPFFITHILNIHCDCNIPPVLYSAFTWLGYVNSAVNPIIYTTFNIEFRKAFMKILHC

Mus musculus [3] = organism: Mus musculus; test: Antagonism of tetrabenazine (TBZ)-induced depression in mice measured for ptosis; assay type: functional
In short: (§2)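 Nonfasted male Swiss Webster mice, 18–24 g, ten per dose level and in saline controls. Test compound given ip 30 min before tetrabenazine 32 mg/kg ip; dose expressed as free base. Motor activity and ptosis scored. Control response ≤90% corrected by Abbott's formula.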

Mus musculus [4] = organism: Mus musculus; test: Antagonism of tetrabenazine (TBZ)-induced depression measured in mice by motor activity; assay type: functional; in short: as §2
Mus musculus [5] = organism: Mus musculus; test: Gross behavioral effects ascertained in mice; W indicates weak stimulant or depressant activity of little significance.; assay type: functional, organism-based
In short: (§3)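 Male Swiss Webster mice, 18–24 g, three per dose, given ip doses of 1, 3, 10, 30, 100 and 300 mg/kg. Observed for gross behavior and held for 4 days. Scored as weak (W), stimulant (S), depressant (D) or convulsant (C).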

[6] = target: Serotonin 1 (5-HT1) receptor (Rattus norvegicus) (UniProt P28564+P30940+P19327+P28565); test: Binding affinity towards serotonin S1 receptor at 1.0 uM; assay type: protein assay; in short: as §1
[7] = target: Sodium-dependent dopamine transporter (Rattus norvegicus, UniProt P23977); test: Inhibition of the uptake of tritiated dopamine (DA) in rat synaptosomes; assay type: subcellular, Brain
Sequence of Sodium-dependent dopamine transporter (P23977 whole entry): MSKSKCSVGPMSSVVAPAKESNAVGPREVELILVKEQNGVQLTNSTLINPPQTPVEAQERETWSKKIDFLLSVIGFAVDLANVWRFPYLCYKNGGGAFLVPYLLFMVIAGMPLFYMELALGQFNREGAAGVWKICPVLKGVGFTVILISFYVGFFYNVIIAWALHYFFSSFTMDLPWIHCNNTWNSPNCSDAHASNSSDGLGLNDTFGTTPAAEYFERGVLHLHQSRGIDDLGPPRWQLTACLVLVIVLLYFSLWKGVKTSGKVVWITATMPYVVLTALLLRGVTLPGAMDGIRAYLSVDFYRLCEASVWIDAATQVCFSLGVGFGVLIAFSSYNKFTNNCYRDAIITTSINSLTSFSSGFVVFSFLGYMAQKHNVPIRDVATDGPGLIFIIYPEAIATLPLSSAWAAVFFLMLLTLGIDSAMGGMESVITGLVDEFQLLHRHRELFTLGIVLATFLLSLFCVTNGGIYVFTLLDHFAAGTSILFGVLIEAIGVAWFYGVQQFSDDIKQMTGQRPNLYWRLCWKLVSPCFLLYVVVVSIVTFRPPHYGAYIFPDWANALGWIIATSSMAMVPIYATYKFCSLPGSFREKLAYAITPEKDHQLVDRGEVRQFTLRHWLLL

[8] = target: Norepinephrine transporter (Rattus norvegicus, UniProt Q9WTR4); test: Inhibition of uptake of tritiated norepinephrine (NE) in rat synaptosomes; assay type: subcellular, Brain
Sequence of Norepinephrine transporter (Q9WTR4 whole entry): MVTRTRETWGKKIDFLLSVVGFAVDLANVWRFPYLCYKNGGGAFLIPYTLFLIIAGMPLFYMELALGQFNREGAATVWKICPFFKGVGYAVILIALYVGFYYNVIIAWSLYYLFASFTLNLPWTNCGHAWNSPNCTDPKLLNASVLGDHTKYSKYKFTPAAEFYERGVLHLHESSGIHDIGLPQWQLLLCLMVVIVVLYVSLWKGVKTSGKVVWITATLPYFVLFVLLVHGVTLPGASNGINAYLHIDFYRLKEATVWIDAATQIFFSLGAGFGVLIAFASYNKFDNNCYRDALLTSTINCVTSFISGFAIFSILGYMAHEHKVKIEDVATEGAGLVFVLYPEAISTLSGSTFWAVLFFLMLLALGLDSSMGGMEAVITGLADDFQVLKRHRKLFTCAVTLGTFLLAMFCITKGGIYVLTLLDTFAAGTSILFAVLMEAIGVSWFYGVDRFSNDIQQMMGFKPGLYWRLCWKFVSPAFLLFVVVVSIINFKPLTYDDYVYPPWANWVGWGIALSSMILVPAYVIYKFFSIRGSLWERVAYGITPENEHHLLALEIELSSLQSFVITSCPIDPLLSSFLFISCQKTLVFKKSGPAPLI

[9] = target: T1, Adrenergic receptor alpha-1 (Rattus norvegicus, UniProt P15823+P23944+P43140); test: Binding affinity towards alpha-1 adrenergic receptor; assay type: protein assay
T1 sequence (P15823 whole entry): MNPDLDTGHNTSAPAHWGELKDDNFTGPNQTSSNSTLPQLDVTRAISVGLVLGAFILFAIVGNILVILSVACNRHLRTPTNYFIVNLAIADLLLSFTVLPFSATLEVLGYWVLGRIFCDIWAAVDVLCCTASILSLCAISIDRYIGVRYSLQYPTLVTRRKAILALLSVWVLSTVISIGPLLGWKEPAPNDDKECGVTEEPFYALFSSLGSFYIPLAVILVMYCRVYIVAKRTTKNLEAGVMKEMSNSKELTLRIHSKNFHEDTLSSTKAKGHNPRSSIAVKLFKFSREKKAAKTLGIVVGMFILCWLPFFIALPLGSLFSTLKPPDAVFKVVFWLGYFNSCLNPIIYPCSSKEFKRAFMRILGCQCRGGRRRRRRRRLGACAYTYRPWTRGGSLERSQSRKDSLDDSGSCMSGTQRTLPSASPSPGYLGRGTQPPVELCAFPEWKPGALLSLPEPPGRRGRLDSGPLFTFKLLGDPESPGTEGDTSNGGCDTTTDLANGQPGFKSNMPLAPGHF
T1 sequence (P23944 whole entry): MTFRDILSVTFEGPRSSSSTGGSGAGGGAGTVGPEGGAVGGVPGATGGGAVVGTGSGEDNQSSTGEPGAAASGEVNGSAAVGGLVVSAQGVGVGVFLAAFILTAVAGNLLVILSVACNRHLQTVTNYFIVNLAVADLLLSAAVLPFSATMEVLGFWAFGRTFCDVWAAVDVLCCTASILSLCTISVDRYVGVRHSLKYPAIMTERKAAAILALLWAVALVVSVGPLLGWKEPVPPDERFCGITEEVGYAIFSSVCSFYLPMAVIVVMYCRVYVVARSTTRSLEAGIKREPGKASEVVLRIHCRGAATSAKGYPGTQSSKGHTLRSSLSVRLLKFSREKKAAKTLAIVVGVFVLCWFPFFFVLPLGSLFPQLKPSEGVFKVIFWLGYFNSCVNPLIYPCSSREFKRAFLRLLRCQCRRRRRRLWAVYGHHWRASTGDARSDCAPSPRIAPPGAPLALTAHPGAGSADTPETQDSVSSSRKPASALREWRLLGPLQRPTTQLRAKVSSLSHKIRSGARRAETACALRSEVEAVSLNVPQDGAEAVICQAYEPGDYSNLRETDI
T1 sequence (P43140 whole entry): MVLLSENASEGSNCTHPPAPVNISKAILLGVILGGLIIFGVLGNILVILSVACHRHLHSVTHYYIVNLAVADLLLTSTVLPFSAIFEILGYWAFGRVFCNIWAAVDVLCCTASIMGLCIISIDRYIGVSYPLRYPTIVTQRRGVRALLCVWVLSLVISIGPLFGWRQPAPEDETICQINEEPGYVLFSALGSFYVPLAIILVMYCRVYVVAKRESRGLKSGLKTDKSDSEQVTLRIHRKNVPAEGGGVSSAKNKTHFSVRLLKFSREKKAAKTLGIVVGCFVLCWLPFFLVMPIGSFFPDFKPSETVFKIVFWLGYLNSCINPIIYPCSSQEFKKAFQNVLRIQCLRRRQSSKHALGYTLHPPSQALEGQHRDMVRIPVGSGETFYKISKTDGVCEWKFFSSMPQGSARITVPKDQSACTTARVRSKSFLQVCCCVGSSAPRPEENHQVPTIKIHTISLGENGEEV

[10] = target: Serotonin 2 (5-HT2) receptor (Rattus norvegicus, UniProt P30994+P08909+P14842); test: Binding affinity towards 5-hydroxytryptamine 2 receptor; assay type: protein assay
Mus musculus [11] = test: Ability to antagonise intraperitoneal dose; inactive (<10% antagonism) at 30 mgjkg is represented as I-30.; assay type: functional, organism-based; in short: as §2
[12] = target: Sodium-dependent dopamine transporter (Rattus norvegicus) (UniProt P23977); test: Ability to inhibit the uptake of [3H]dopamine (DA) 0.1 uM concentration at rat brain synaptosomes; assay type: functional, subcellular
Sequence of Sodium-dependent dopamine transporter (Rattus norvegicus) (P23977 whole entry): as the sequence (P23977 whole entry) above
In short: (§4)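 Male Wistar rat brain synaptosomes (P2 fraction): hypothalamus for NE, striatum for DA, cerebral cortex for 5-HT. Buffer is Tris- or HEPES-buffered salt medium with glucose, ascorbate and nialamide, pH 7.4 at 37 °C. Preincubated 10 min at 37 °C with compound. Uptake started with [3H]NE 100–300 nM, [3H]DA 50–300 nM or [3H]5-HT 100–200 nM, incubated 3 min (DA) or 6–10 min (NE, 5-HT). Blanks held on ice. Filtered, counted by scintillation.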

[13] = target: Norepinephrine transporter (Rattus norvegicus) (UniProt Q9WTR4); test: Ability to inhibit the uptake of [3H]norepinephrine (NE) 0.1 uM concentration at rat brain synaptosomes; assay type: functional, subcellular; in short: as §4
Sequence of Norepinephrine transporter (Rattus norvegicus) (Q9WTR4 as listed by the source): as the sequence (Q9WTR4 whole entry) above

[14] = target: Sodium-dependent serotonin transporter (Rattus norvegicus) (UniProt P31652); test: Ability to inhibit the uptake of [3H]- serotonin(5-HT) 0.1 uM concentration at rat brain synaptosomes; assay type: functional, subcellular; in short: as §4
Sequence of Sodium-dependent serotonin transporter (Rattus norvegicus) (P31652 whole entry): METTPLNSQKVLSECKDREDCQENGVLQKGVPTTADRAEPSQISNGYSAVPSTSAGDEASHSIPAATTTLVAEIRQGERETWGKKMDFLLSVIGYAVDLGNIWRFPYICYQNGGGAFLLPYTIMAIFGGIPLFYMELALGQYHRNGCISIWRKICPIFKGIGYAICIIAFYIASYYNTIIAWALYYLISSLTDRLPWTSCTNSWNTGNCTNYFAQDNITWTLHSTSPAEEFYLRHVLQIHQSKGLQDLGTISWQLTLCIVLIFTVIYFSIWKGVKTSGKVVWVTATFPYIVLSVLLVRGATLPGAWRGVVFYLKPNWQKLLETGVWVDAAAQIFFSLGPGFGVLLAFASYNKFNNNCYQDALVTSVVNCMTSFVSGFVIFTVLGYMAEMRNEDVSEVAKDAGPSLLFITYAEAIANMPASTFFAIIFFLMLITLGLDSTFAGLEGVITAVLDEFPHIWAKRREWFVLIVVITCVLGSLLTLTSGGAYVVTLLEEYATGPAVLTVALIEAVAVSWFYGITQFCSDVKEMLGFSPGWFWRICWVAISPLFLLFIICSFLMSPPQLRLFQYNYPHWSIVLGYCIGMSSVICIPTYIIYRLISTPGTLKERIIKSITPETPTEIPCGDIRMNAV

[15] = target: Adrenergic receptor alpha-1 (Rattus norvegicus) (UniProt P15823+P23944+P43140); test: Binding affinity towards alpha-1 adrenergic receptor at 1.0 uM concentration; assay type: protein assay; in short: as §1
[16] = target: Serotonin 1 (5-HT1) receptor (Rattus norvegicus, UniProt P28564+P30940+P19327+P28565); test: Binding affinity towards serotonin S1 receptor; assay type: protein assay; in short: as §1
D(2) dopamine receptor = D(2) dopamine receptor (Rattus norvegicus, UniProt P61169); test: Binding affinity towards Dopamine receptor D2
Sequence of D(2) dopamine receptor (P61169 whole entry): as the sequence (P61169 whole entry) above

Mus musculus [17] = organism: Mus musculus; test: Gross behavioral effects ascertained in mice; S indicates significant stimulant properties.; assay type: functional, organism-based; in short: as §3
[18] = target: Muscarinic acetylcholine receptor (Rattus norvegicus) (UniProt P08482+P08483+P08485+P08911+P10980); test: Binding affinity towards Muscarinic acetylcholine receptor at 1.0 uM concentration; assay type: protein assay
[19] = target: Adrenergic receptor alpha-2 (Rattus norvegicus) (UniProt P22086+P19328+P22909); test: Binding affinity towards alpha-2 adrenergic receptor at 1.0 uM concentration; assay type: protein assay
Rattus norvegicus = organism: Rattus norvegicus; test: Ability to inhibit the uptake of tritiated norepinephrine (NE) at 0.1 uM concentration; assay type: functional; in short: as §4
[20] = target: Sodium-dependent serotonin transporter (Rattus norvegicus) (UniProt P31652); test: Inhibition of tritiated serotonin(5-HT) uptake at 0.1 uM concentration; assay type: functional; in short: as §4
[21] = target: Sodium-dependent dopamine transporter (Rattus norvegicus) (UniProt P23977); test: Inhibition of tritiated dopamine (DA) uptake at 0.1 uM concentration; assay type: functional; in short: as §4

Sequence of Serotonin 2 (5-HT2) receptor (Rattus norvegicus) (P08909 whole entry, looked up): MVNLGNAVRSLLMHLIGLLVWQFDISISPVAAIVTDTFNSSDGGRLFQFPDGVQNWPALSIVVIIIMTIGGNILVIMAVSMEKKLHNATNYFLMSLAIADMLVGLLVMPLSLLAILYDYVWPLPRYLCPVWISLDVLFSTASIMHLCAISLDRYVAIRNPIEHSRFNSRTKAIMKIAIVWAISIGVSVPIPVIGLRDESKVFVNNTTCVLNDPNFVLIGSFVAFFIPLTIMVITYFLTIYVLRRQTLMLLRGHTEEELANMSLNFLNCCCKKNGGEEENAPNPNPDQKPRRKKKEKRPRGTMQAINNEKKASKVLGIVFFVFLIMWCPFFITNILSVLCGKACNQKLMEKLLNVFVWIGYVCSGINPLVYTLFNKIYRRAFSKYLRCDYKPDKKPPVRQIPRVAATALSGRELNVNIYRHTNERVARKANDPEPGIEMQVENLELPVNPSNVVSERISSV
Sequence of Serotonin 2 (5-HT2) receptor (Rattus norvegicus) (P14842 whole entry, looked up): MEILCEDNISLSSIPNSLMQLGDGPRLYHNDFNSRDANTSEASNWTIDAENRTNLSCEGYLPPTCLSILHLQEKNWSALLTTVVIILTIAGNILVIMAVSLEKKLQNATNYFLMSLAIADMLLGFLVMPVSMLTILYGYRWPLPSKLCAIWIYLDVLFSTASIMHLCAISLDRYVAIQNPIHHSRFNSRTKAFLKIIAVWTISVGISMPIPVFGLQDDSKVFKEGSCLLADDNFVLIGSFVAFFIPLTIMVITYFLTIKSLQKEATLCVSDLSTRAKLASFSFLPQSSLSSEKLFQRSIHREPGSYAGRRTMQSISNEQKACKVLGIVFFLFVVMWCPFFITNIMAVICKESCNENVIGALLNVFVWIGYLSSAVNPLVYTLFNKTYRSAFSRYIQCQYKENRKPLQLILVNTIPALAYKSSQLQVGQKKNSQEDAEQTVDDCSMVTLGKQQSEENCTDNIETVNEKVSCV
Sequence of Serotonin 2 (5-HT2) receptor (Rattus norvegicus) (P30994 whole entry, looked up): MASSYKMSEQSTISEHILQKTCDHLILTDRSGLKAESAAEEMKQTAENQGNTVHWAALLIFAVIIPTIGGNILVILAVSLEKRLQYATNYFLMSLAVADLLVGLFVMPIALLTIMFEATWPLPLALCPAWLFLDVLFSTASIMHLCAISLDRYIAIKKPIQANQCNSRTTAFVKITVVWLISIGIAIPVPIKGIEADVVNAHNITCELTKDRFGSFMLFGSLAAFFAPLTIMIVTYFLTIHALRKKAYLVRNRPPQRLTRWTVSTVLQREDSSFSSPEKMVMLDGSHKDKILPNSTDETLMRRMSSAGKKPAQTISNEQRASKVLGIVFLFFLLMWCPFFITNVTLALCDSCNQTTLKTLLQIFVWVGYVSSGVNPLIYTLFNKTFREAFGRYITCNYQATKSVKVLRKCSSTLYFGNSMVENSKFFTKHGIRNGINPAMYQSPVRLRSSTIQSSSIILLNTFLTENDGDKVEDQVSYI

Row | Structure (SMILES) | inhibition [1] [%] | inhibition [2] [%] | ED50 (Mus musculus [3]; Mus musculus, read-out: ED50) [mg/kg] | ED50 (Mus musculus [4]; Mus musculus, read-out: ED50) [mg/kg] | behavior (Mus musculus [5]) | Ki [7] [nM] | Ki [9] [nM] | Ki [10] [nM] | Ki [16] [nM] | also measured
1 | Br.COc1cc([C@@H]2CN3CCC[C@@H]3c3ccccc32)cc(OC)c1OC | 2 | 17 | 2.5 | > 60 | Partial stimulant | ~2000 | 29 |  |  | inhibition [6]: 31%; Ki [8]: 164 nM
2 | FC(F)(F)c1cccc([C@@H]2CN3CCC[C@H]3c3ccccc32)c1 |  |  |  |  | Partial stimulant |  | 86 | 29 |  | ED50 (Mus musculus [11]): inactive; inhibition [12]: 8%; inhibition [13]: 23%; inhibition [14]: 9%
3 | COc1ccccc1[C@@H]1CN2CCC[C@@H]2c2ccccc21 | 74 |  | ~0.3 | ~0.6 | Partial stimulant |  |  |  |  | inhibition [6]: 45%
4 | c1ccc([C@@H]2CN3CCC[C@@H]3c3ccccc32)cc1 (stereo in doubt; (-)-7b) | 58 | 14 |  |  | Partial stimulant |  |  |  |  | 
5 | CN1CCc2cc(Cl)c(O)cc2[C@@H](c2ccccc2)C1 [SCH-23390] |  | 53 |  |  |  |  |  | 13 |  | inhibition [6]: 75%; inhibition [15]: 65%
6 | Br.Clc1ccccc1[C@@H]1CN2CCC[C@@H]2c2ccccc21 (stereo in doubt; (-)-24b) |  |  |  |  |  | 775 | 620 |  | 2700 | 
7 | FC(F)(F)c1cccc([C@@H]2CN3CCC[C@@H]3c3ccccc32)c1 (stereo in doubt; 37b) |  |  | 0.58 | 0.78 |  | 54.3 | 213 | 602 |  | Ki (D(2) dopamine receptor): 2220 nM; Ki [8]: 0.95 nM
8 | CSc1ccc([C@@H]2CN3CCC[C@@H]3c3ccccc32)cc1 (stereo in doubt; (+)-48b) |  |  |  |  |  |  | 274 | 142 |  | Ki (D(2) dopamine receptor): 1030 nM
9 | Br.Nc1ccc([C@@H]2CN3CCC[C@H]3c3ccccc32)cc1 |  | 16 | 0.2 | 1 |  |  |  | 29 |  | inhibition [6]: 36%; inhibition [12]: 77%; inhibition [13]: 89%; inhibition [14]: 17%; inhibition [15]: 69%
10 | Br.Clc1ccccc1[C@@H]1CN2CCC[C@@H]2c2ccccc21 (stereo in doubt; (+)-24b) |  |  |  |  |  | 17.5 | 150 |  | 9200 | 
11 | Br.Clc1ccc([C@@H]2CN3CCC[C@@H]3c3ccccc32)cc1 | 59 | 35 | 0.34 | 0.55 |  |  |  |  |  | behavior (Mus musculus [17]): Stimulant; inhibition [18]: 0%; inhibition [15]: 61%; inhibition [19]: 35%
12 | CSc1ccc([C@@H]2CN3CCC[C@@H]3c3ccccc32)cc1 (stereo in doubt; 48b) |  |  | 0.3 | > 30 |  |  | 314 | 208 | 1030 | 
13 | Br.Clc1ccccc1[C@@H]1CN2CCC[C@@H]2c2ccccc21 (stereo in doubt; 24b) |  |  |  |  |  | 35.9 | 163 |  | 1680 | Ki (D(2) dopamine receptor): 415 nM; ED50 (Mus musculus [3]): 0.44 mg/kg; ED50 (Mus musculus [4]): 1.6 mg/kg
14 | CSc1ccc([C@@H]2CN3CCC[C@@H]3c3ccccc32)cc1 (stereo in doubt; (-)-48b) |  |  |  |  |  |  | 213 | 939 | 775 | 
15 | Br.Clc1ccccc1[C@@H]1CN2CCC[C@H]2c2ccccc21 | 10 | 54 | 2.5 | > 30 | Partial stimulant |  | 41 |  |  | Inhibition (Rattus norvegicus): 41%; inhibition [20]: 19%; inhibition [21]: 9%
